# Hits are enriched below; roughly 2.6% of the tested compounds scored in any of these assays.
# DENV2 CPE: inhibitors of DENV2 cytopathic effect, primary screen, cell-based, plate reader, single concentration. DENV2-infected cells, cytopathic effect rescue. CPE inhibition, % at 9.99 µM. 1.7% of 350,000 active. AID 651640, 2012; in the data active means CPE inhibition above about 20%, passing the limit was not always enough; inconclusive means no clear call, values can overlap the other calls; tested in BHK-21 cells;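 further: 0% = median of neutral control wells and 100% = median of positive control wells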
# F508del corr: F508del CFTR correction, initial screen, CFBE line, single point; CFBE cells, YFP halide quenching; stimulated with forskolin plus potentiator P3; % fluorescence drop versus neutral controls; activity (quench increase), % at 7.58 µM; AID 720511, 2013; 0.36% of 350,000 active;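 active means mean added fluorescence quench of at least 8% versus neutral control, with both replicates also reaching 8%; inconclusive means only one of the mean or replicate conditions met; inactive means mean below 8% and not both replicates reaching 8%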;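 further: cells transiently co-express mutant CFTR-F508del with the halide-sensitive YFP; corrector assay measuring rescue of mutant channel to the surface after 24 h compound exposure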
# INS-1E GSIS act: GLuc luminescence reporter in INS-1E cells, primary screen for activators of glucose-dependent secretion of insulin. activation, % at 16.6 µM. 0.61% of 370,000 active. INS-1E GLuc reporter insulin secretion, 2-3 h;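 active means lowest replicate activation of at least 40%, so every replicate reaches that level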;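 further: 0% = median of neutral control wells and 100% = median of IBMX positive control wells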
# miR-122 sensor: miR-122 Renilla sensor signal increase in Huh7, primary screen, miR-122 inhibitor project, cell-based, single point, plate reader; activation (reporter increase), % at 12.5 µM; 0.3% of 340,000 active; Huh7 miR-122 Renilla luciferase sensor, 48 h; neutral wells = 0, positive control = 100;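 active means mean replicate activation score at least 90 and every replicate individually at or above 90; inconclusive means only one of the two criteria met; inactive means neither criterion met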;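 further: higher luciferase means less miR-122 activity so hits act as miR-122 inhibitors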
# ERAP1 inh: human ERAP1 aminopeptidase inhibitors, primary screen, biochemical, single point, plate reader. recombinant ERAP1, Leu-AMC fluorescence, 60 min. inhibition, % at 10.7 µM. 0.15% of 340,000 active;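 active means mean replicate inhibition of at least 30%, or all replicates individually reaching that 30% level; inactive means mean below 30% and not every replicate reaching it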;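 further: 0% = neutral control wells and 100% = L-leucinethiol positive control wells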
# E-sel inducer: E-selectin induction in HUVECs, primary screen, imaging, HUVEC, immunofluorescence imaging, single point; P16581; normalized: neutral wells 0, TNF-alpha wells 100; activation, % at 7.58 µM; 0.37% of 260,000 active; AID 686992, 2013;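 active means mean E-selectin-positive cell signal at least 10% of the positive control, reached in at least 60% of replicates, without over 20% cell loss; inconclusive means no rule given, readout overlaps actives, possibly toxicity-flagged; inactive means the rest, including those meeting only one limit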
#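 Test system: HUVEC | Signal: Immunofluorescence imaging | Read-out: Percent E-selectin-positive cells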
# Numbers without * were called inactive; ? = inconclusive; · = no result shown; ! = not confirmed by another sample; [ ] = remark or other dose.
SMILES,DENV2 CPE,F508del corr,INS-1E GSIS act,miR-122 sensor,ERAP1 inh,E-sel inducer
COc1c(S(=O)(=O)NCCN2CCOCC2)ccc(Cl)c1Cl,·,·,·,4,·,·
Cc1ccccc1NC(=S)N/N=C/c1ccc(O)cc1O,6,2,-36,-3,·,0
C[C@H]1CN([C@@H](C)CO)C(=O)c2cccc(NC(=O)Nc3ccccc3)c2O[C@@H]1CN(C)Cc1ccc(C(=O)Nc2ccccc2N)cc1,-4,1,3,153*[16.7 µM],3,5
Cc1cc(C)cc(NS(=O)(=O)c2ccc(NC(=S)NC(=O)c3ccc(Br)o3)cc2)c1,·,·,·,98*,·,·
CCc1ccc(NS(=O)(=O)c2ccc(OC)c3ncccc23)cc1,-2,-1,-2,173*,-6,·
CC(C)NC(=O)N1CC2(C1)[C@@H](c1ccccc1)[C@@H](CO)N2C(=O)C1CCCC1,2,-1,0,·,2,0
C#Cc1ccc(C(=O)Nc2ccc(N3CCC(C)CC3)c(C(N)=O)c2)cc1,-1,16*,8,·,3,·
O=S(=O)(c1cccs1)N1CCCCN2[C@H](CO)[C@H](c3ccc(-c4ccccc4)cc3)[C@@H]2C1,23*,-1,-23,-6[16.7 µM],-2,0
CN(C)c1ccc2c(c1)[C@@H]1C[C@H](CC(=O)NCc3ccccc3)O[C@@H](CO)[C@@H]1O2,21*,3,-6,1[16.7 µM],0,0
Cc1cc(NS(=O)(=O)c2ccc(NC(=O)C(C)Oc3ccccc3Cl)cc2)no1 (stereo unspecified),?,3,59*,1,-5,0
O=C(O)CSc1nnc(Cc2ccccc2)n1Cc1ccccc1,·,·,57*,0,·,·
COc1ccc(C(=O)OCC(=O)NCc2cccs2)c(OC)c1OC,-3,1,-1,-3,5,0
Cc1ccccc1S(=O)(=O)N1CC(=O)N2[C@@H](CO)[C@@H](c3ccc(C#Cc4ccccc4)cc3)[C@@H]2C1,-10,0,16,·,0,2
CC1=NN(c2cccc(F)c2)C(=O)/C1=C/c1ccc(N(C)C)cc1,1,0,-3,15,-4,·
O=C(CCN1CCOCC1)c1ccc(N2CCCCC2)cc1,·,-1,51*,0,-1,0
CCn1c(=O)c2cc(S(=O)(=O)NCc3ccccc3)ccc2n(CC)c1=O,·,·,13,14,·,·
Cc1c(C)n(CCCN(C)C)c2ncnc(Nc3ccccc3)c12,-1,3,-5,1,-3,0
O=C1CN(Cc2ccc(F)cc2)C[C@@H]2[C@H](c3ccc(Br)cc3)[C@H](CO)N12,7,0,-1,·,0,0
Cc1ccc(S(=O)(=O)NCc2ccc3c(c2)cc(C)n3C)cc1,3,0,16,0,1,63*
CC1(C)CC[C@]2(C(=O)O[C@@H]3O[C@H](CO)[C@@H](O)[C@H](O)[C@H]3O)CC[C@]3(C)C(=CCC4[C@@]5(C)CC[C@H](O[C@@H]6O[C@H](C(=O)O)[C@@H](O[C@H]7OC[C@@H](O)[C@@H](O)[C@@H]7O)[C@H](O)[C@H]6O)C(C)(C)C5CC[C@]43C)[C@@H]2C1 (stereo partly specified),81*,3,-5,·,·,0

# Screens from PubChem.
